Source: article PMC5222895 (Drugs & Aging, 2016)

Legend:
Type in all cases: in vivo, human
[1] = Free serum insulin aspart pharmacokinetics after single subcutaneous dosing; conditions: single s.c. 0.2 U/kg
Procedure, shortened: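 Same crossover dosing (0.2 U/kg s.c., fasted). Blood sampled before dosing, every 2 min to 20 min, every 5 min to 80 min, every 10 min to 2 h, every 15 min to 3 h, then 3.5–12 h. Free (PEG-precipitated) serum insulin aspart measured by validated specific ELISA, LLOQ 10 pmol/L. Pre-LLOQ concentrations imputed by compartmental modelling for initial AUC portion.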

[2] = test system: subjects with type 1 diabetes mellitus; test: Safety assessments
Procedure, shortened: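 Monitored from dosing to follow-up 7–21 days after second dose: adverse events, injection-site local tolerability, hypoglycaemic episodes, laboratory safety, physical exam, vital signs, ECG. Hypoglycaemia confirmed if severe (ADA, third-party assistance) or plasma glucose <3.1 mmol/L. Summarised descriptively for subjects receiving at least one dose.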

[3] = test system: subjects with type 1 diabetes mellitus; test: Euglycaemic glucose clamp; conditions: single s.c. 0.2 U/kg
Procedure, shortened: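 Single 0.2 U/kg s.c. dose into the lower abdominal wall in randomised two-visit crossover (3–12 day washout), elderly (≥65 y) and younger (18–35 y) T1DM subjects, morning after overnight fast. Euglycaemic clamp, BG target 5.5 mmol/L, up to 12 h. GIR logged every minute. Partial and total AUCGIR taken from raw profiles. Least square means; age-group ratios with 95% CI.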

[4] = elderly (≥65 years) T1DM, least square mean, n = 30
[5] = elderly and younger adults with T1DM, single s.c. 0.2 U/kg

## insulin aspart
[1]; age group ratio, T1DM
  AUCIAsp,0-t, ratio of elderly/younger adults [95% CI]: 1.32 [1.09–1.59]
  C max, ratio of elderly/younger adults [95% CI]: 1.20 [0.96–1.50]
[1]; [4]
  t Early 50% Cmax: 28.0 min
  t max: 1.07 h
[1]; elderly T1DM, least square mean, n = 30
  C max (maximum insulin aspart concentration): 0.3676 nM
[2]; during the trial
  Injection-site reactions: no injection-site reactions
[2]; [5]
  Adverse events of moderate intensity: eight
  Serious adverse events: no serious adverse events
  Tolerability: well-tolerated
[2]; severe (ADA) or plasma glucose <3.1 mmol/L, during the trial
  Confirmed hypoglycaemic episodes: No confirmed hypoglycaemic episodes
[3]; age group ratio, T1DM
  GIRmax, ratio of elderly/younger adults [95% CI]: 0.78 [0.60–1.01]
[3]; age group ratio, T1DM, primary endpoint for faster aspart
  AUCGIR,0-t, ratio of elderly/younger adults [95% CI]: 0.85 [0.67–1.07]
[3]; elderly T1DM, clamp up to 12 h, least square mean, n = 22
  AUCGIR,0-t (total glucose-lowering effect): 1012.5 mg/kg
